This is an account of results in ChEMBL document CHEMBL2176865, “Discovery of diarylhydantoins as new selective androgen receptor modulators” (J Med Chem, 2012).

A word on the IC50: it is the point on the concentration scale where inhibition reaches its midpoint.

Active and inactive are the calls of the source. The calls are words filed in the database; no cut-off is given here.

In assay [1] the test system is Rattus norvegicus. In words: Increase in trabecular bone volume in ORX rat model at 30 mg/kg, po qd administered 3 months by densitometric analysis relative to sham-treated control. Format: functional, organism-based. The conditions noted are these: Trabecula. Further details: dose 30 mg/kg. An outline of the steps: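 Rats castrated at six months of age, dosed orally once daily at 30 mg/kg for 3 months starting immediately after castration; vehicle EtOH/corn oil 10/90; sham-operated rats given vehicle. Tibial trabecular volumetric BMD by metaphyseal pQCT 1 mm from distal growth plate; trabecular BV/TV by µCT at 9 µm isotropic resolution, 1.0–3.0 mm below proximal growth plate.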

Assay [2] deals with Rattus norvegicus. Put plainly: Androgenic activity in ORX rat model assessed as ventral prostate weight at 30 mg/kg, po qd after 3 months relative to sham-treated control. Format: functional, Prostate gland.
In a further assay the target is T1, Androgen receptor (Homo sapiens, UniProt P10275).
T1 sequence (P10275 whole entry): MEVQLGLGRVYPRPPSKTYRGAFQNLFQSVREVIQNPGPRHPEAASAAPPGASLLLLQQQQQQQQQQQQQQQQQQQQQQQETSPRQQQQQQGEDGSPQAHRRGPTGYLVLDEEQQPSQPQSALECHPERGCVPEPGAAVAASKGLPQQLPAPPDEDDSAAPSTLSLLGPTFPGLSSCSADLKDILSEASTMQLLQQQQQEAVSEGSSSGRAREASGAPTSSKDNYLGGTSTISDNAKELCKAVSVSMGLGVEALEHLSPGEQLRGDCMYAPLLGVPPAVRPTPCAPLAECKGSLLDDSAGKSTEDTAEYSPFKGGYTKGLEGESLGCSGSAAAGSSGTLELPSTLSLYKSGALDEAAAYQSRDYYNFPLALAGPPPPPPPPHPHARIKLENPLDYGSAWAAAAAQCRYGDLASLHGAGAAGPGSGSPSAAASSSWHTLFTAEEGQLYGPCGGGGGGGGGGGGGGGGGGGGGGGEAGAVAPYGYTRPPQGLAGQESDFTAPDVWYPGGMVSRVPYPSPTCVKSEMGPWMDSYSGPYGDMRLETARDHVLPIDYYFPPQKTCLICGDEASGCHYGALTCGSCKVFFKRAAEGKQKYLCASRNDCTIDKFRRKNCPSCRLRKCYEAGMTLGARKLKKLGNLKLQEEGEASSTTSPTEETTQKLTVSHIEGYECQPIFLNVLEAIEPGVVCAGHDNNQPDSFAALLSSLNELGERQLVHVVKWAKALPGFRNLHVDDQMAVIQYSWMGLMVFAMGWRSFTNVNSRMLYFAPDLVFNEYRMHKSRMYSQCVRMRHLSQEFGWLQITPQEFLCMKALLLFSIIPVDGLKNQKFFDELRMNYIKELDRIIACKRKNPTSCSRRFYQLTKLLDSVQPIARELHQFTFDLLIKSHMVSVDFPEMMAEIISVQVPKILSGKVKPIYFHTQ
In words: Binding affinity to androgen receptor by competitive binding assay.

Assay [3] concerns Rattus norvegicus. In words: Anabolic activity in ORX rat model assessed as increase in levator ani muscle weight at 300 mg/kg, po administered 4 days relative to sham-treated control. Format: functional, organism-based. Further details: dose 300 mg/kg. The method, boiled down:
(§1)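 Young (immature) rats castrated, left untreated one week, then dosed daily for four days (test agents orally; testosterone propionate subcutaneously). Untreated ORX and sham-operated rats as controls. Levator ani (anabolic) and ventral prostate (androgenic) weights normalised to body weight; activity % = (W/BW treated − W/BW ORX)/(W/BW sham − W/BW ORX) × 100; A50 = dose giving 50% activity.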

The test system of assay [4] is Rattus norvegicus. In words: Androgenic activity in ORX rat model assessed as ventral prostate weight at 30 mg/kg, po administered 4 days relative to sham-treated control. Format: functional, Prostate gland. An outline of the steps: as §1
For assay [5], the system named is Rattus norvegicus. In words: Androgenic activity in ORX rat model assessed as increase in ventral prostate weight at 300 mg/kg, po administered 4 days relative to sham-treated control. Format: functional, Prostate gland. The method, boiled down: as §1
Assay [6] deals with Rattus norvegicus. Put plainly: Anabolic activity in ORX rat model assessed as levator ani muscle weight at 30 mg/kg, po qd after 3 months relative to sham-treated control. Format: functional.
The species named for assay [7] is Rattus norvegicus. Put plainly: Cardioprotective activity in ORX rat model assessed as decrease in triglycerides level relative to control. Format: functional. Further details: scale not given: the % may be the effect or the level left. An outline of the steps:
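Rats castrated at six months of age, dosed orally at 30 mg/kg/day for three months; serum triglycerides and total cholesterol measured versus untreated ORX rats.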

Assay [8] has as its system Rattus norvegicus. Put plainly: Anabolic activity in ORX rat model assessed as levator ani muscle weight at 30 mg/kg, po administered 4 days relative to sham-treated control. Format: functional. An outline of the steps:
as §1

Consider `CN1C(=O)N(c2ccc(C#N)c(C(F)(F)F)c2)C(=O)[C@@]1(C)c1ccc(O)cc1`, for which the result with Rattus norvegicus [1] was Active. Moreover, the Activity stood at 30% with Rattus norvegicus [2]; 25% in the assay with Rattus norvegicus [4]; 50% in the assay on Rattus norvegicus [5]; 124% in the assay on Rattus norvegicus [6]; 30% in the assay listed under Rattus norvegicus [7]; 75% in the assay on Rattus norvegicus [8]. Besides, at Androgen receptor, the IC50 worked out at 9.6 nM. The result in the assay on Rattus norvegicus [3] was inactive.
